Data taken from ChEMBL document CHEMBL1138577, “Design, synthesis of 8-alkoxy-5,6-dihydro-[1,2,4]triazino[4,3-a]quinolin-1-ones with anticonvulsant activity” (Eur J Med Chem, 2009).
Activity calls are given as the source filed them. The calls are words filed in the database; no cut-off is given here.

What was measured:
Mus musculus [1] = test: Anticonvulsant activity in ip dosed C57B/6 mouse assessed as protection against maximal electroshock-induced seizures administered before 30 mins of MES induction; format: functional; conditions: C57B/6, ip, 0.5 h
Summary of the method: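 Compound in polyethyleneglycol-400 given ip to C57B/6 mice (18–25 g, 10 per group) over a dose range. 30 min post-dose, 60-Hz alternating current, 50 mA, applied via corneal electrodes for 0.2 s. Protection scored as abolition of hind-leg tonic maximal extension; doses spanning 10–90% protection used to derive ED50.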

Mus musculus [2] = test: Anticonvulsant activity in ip dosed C57B/6 mouse assessed as protection against strychnine-induced seizures administered before 30 mins of strychnine induction measured for 30 mins; format: functional, organism-based
Summary of the method: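 C57B/6 mice (18–25 g, groups of 10) received compound ip in polyethyleneglycol-400; 30 min later strychnine chlorhydrate in saline (1.2 mg/mL, 1 mL/kg) given sc, a dose convulsing all naïve animals. Mice observed individually for 30 min.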

Mus musculus [3] = test: Anticonvulsant activity in ip dosed C57B/6 mouse assessed as protection against thiosemicarbazide-induced seizures administered before 30 mins of thiosemicarbazide induction measured after 1 hr; format: functional; conditions: C57B/6, ip
Summary of the method: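 Thiosemicarbazide 50 mg/kg ip, a dose convulsing 100% of animals, given 30 min after ip test compound (PEG-400, various doses) to C57B/6 mice (18–25 g, n=10/group). Tonic convulsions scored; ED50 calculated as dose preventing them in 50% of treated animals.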

Mus musculus [4] = test: Anticonvulsant activity in ip dosed C57B/6 mouse assessed as protection against isoniazid-induced seizures administered before 30 mins of isoniazid induction measured for 1 hr; format: functional; conditions: C57B/6, ip
Summary of the method: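 Mice (C57B/6, 18–25 g; n=10 per group) dosed ip with compound in PEG-400 at several doses, then challenged 30 min later with isoniazid 250 mg/kg ip, a dose convulsing all naïve animals. Housed singly and watched 1 h for tonic convulsions; ED50 = dose preventing them in 50% of animals.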

Mus musculus [5] = test: Anticonvulsant activity in ip dosed C57B/6 mouse assessed as protection against 3 mercaptopropionic acid-induced seizures administered before 30 mins of 3 mercaptopropionic acid induction measured after 1 hr; format: functional; conditions: C57B/6, ip
Summary of the method: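 C57B/6 mice (18–25 g), groups of 10, given test compound ip in polyethyleneglycol-400 across a dose range; 30 min later 3-MP 40 mg/kg in saline injected sc. Endpoint: prevention of tonic convulsions; ED50 calculated as dose protecting 50% of animals.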

Mus musculus [6] = test: Anticonvulsant activity in ip dosed C57B/6 mouse assessed as protection against pentylenetetrazole-induced seizures administered before 30 mins of pentylenetetrazole induction; format: functional; conditions: C57B/6, ip, 0.5 h
Summary of the method: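 Pentylenetetrazole 85 mg/kg sc, a dose convulsing 100% of naïve animals, given 30 min after ip compound (PEG-400 vehicle, several doses) to C57B/6 mice, 18–25 g, groups of 10. ED50 calculated as dose preventing tonic convulsions in 50% of animals.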

[7] = Neurotoxicity in C57B/6 mouse assessed as inability to maintain equilibrium on 1-in diameter rod for 1 min after 30 mins by rotarod test; format: toxicity, organism-based; conditions: in vivo
Summary of the method: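 Rotarod neurotoxicity: C57B/6 mice (18–25 g, groups of 10) dosed ip with compound in polyethyleneglycol-400 over a dose range; 30 min later placed on 1-in. knurled rod rotating at 6 rpm for 1 min. Toxicity = failure to keep equilibrium in each of three trials; doses spanning 10–90% used for TD50.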

Mus musculus [8] = organism: Mus musculus; test: Protective index, ratio of TD50 for neurotoxicity in C57B/6 mouse to ED50 for anticonvulsant activity in C57B/6 mouse; format: functional
Summary of the method: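 PI computed as TD50 (rotarod neurotoxicity) divided by ED50 (MES test), both in ip-dosed C57B/6 mice, compounds in PEG-400, tested 30 min post-dose.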

Row | SMILES | ED50 (Mus musculus [1]) [mg/kg] | other results
1 | COc1ccc(COc2ccc3c(c2)CCc2nncc(=O)n2-3)cc1OC | 45.6 | 
2 | O=c1cnnc2n1-c1ccc(OCc3ccc(F)cc3)cc1CC2 | 38 | 
3 | COc1ccc(COc2ccc3c(c2)CCc2nncc(=O)n2-3)cc1 | 56.8 | 
4 | Cc1nnc2n(c1=O)-c1ccc(OCc3ccccc3)cc1CC2 | > 100 | 
5 | O=c1cnnc2n1-c1ccc(OCc3c(Cl)cccc3Cl)cc1CC2 | 20.5 | 
6 | O=c1cnnc2n1-c1ccc(OCc3ccc(Cl)cc3)cc1CC2 | 32.9 | 
7 | O=c1cnnc2n1-c1ccc(OCc3ccccc3)cc1CC2 | 22.8 | 
8 | O=c1cnnc2n1-c1ccc(OCc3cccc(Cl)c3)cc1CC2 | 22.8 | ED50 (Mus musculus [2]): inactive; ED50 (Mus musculus [3]): 15.8 mg/kg; ED50 (Mus musculus [4]): 19.7 mg/kg; ED50 (Mus musculus [5]): 11.8 mg/kg; ED50 (Mus musculus [6]): 11.3 mg/kg
9 | O=c1cnnc2n1-c1ccc(OCc3ccccc3F)cc1CC2 | 23.7 | 
10 | CCCCCOc1ccc2c(c1)CCc1nncc(=O)n1-2 | 21.9 | 
11 | O=c1cnnc2n1-c1ccc(OCc3ccc(Cl)cc3Cl)cc1CC2 | 26.4 | 
12 | c1ccc(COc2ccc3c(c2)CCc2nncn2-3)cc1 |  | ED50 (Mus musculus [6]): 24 mg/kg
13 | O=C1CCc2cc(OCc3ccccc3)ccc2N1 | 29.6 | 
14 | O=c1cnnc2n1-c1ccc(OCc3ccccc3Cl)cc1CC2 | 13.7 | TD50 at 30 min [7]: 106 mg/kg; PI (Mus musculus [8]): 7.7
15 | CCCOc1ccc2c(c1)CCc1nncc(=O)n1-2 | 32.9 | 
16 | O=c1cnnc2n1-c1ccc(OCc3cccc(F)c3)cc1CC2 | 31.7 | 
17 | CCCCCCCCCCCCOc1ccc2c(c1)CCc1nncc(=O)n1-2 | 54.8 | 
18 | NC(=O)N1c2ccccc2C=Cc2ccccc21 [CARBAMAZEPINE] |  | ED50 (Mus musculus [2]): inactive; PI (Mus musculus [8]): 6.4
19 | CCCCCCCCOc1ccc2c(c1)CCc1nncc(=O)n1-2 | 12.7 | TD50 at 30 min [7]: 98.6 mg/kg; PI (Mus musculus [8]): 7.76
20 | CCOc1ccc2c(c1)CCc1nncc(=O)n1-2 | 39.4 | 
21 | O=c1cnnc2n1-c1ccc(OCc3ccccc3Br)cc1CC2 | 16.4 | TD50 at 30 min [7]: 132 mg/kg; PI (Mus musculus [8]): 8
22 | CCCCCCOc1ccc2c(c1)CCc1nncc(=O)n1-2 | 19.7 | TD50 at 30 min [7]: 82.2 mg/kg; PI (Mus musculus [8]): 4.2
23 | CCCCCCOc1ccc2c(c1)CCc1nnc(C)c(=O)n1-2 | > 100 | 
24 | CCCCOc1ccc2c(c1)CCc1nncc(=O)n1-2 | 22.7 | 
25 | CCCCCCCOc1ccc2c(c1)CCc1nncc(=O)n1-2 | 11.4 | TD50 at 30 min [7]: 114 mg/kg; PI (Mus musculus [8]): 10
26 | O=c1cnnc2n1-c1ccc(OCc3ccc(Br)cc3)cc1CC2 | 64.2 | 
27 | Cc1ccc(COc2ccc3c(c2)CCc2nncc(=O)n2-3)cc1 | 27.4 | 
